Data: PMC3951241 (Journal of medicinal chemistry, 2013)
Like-named read-outs stand apart in the source and are kept apart here.

Experiments:
[1] = system: tadpoles; experiment: Tadpole loss of righting reflex; format: in vivo; conditions: for EC50: read-out: Tadpole LSR EC50; for tadpole LRR EC50: loss of righting reflex, None = no effect at 10 μM; for tadpole LRR EC50 / Tadpole LSR EC50: ± SEM; for Tadpole LSR EC50: loss of swimming reflex, None = all animals had a swimming response at 10 μM test compound
[2] = system: picrotoxin binding site on the heterogeneous GABAA receptors found in rat brain membranes; experiment: [35S]TBPS displacement from rat brain membranes; conditions: comparison of IC50 values
[3] = biological target: rat wild type α1β2γ2L GABAA receptors (Rattus norvegicus, UniProt P62813+P63138); experiment: Single-channel recordings in HEK 293 cells; format: cell-based; conditions: 50 μM GABA + 20 μM compound; for OT long, mean duration of the longest-lived intracluster open time component: 4-7 patches
Method in brief: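 Single-channel currents from the rat wild-type α1β2γ2L GABAA receptor, activated by 50 μM GABA alone (control) or with 20 μM test compound; 4-7 patches per condition. Intracluster open-time histograms were fitted to sums of two or three exponentials, and closed-time histograms to three. Mean duration and fraction of the longest open component, and fraction of the longest closed component, were analysed statistically.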

[4] = system: mice; experiment: Anesthesia; format: in vivo, mouse; conditions: tail vein injection
Method in brief: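 Mice received test compound by tail vein injection, dissolved in 22.5% aqueous 2-(hydroxypropyl)-β-cyclodextrin. Lower doses were made by serial dilution of the 8 mg/kg stock solution with 0.9% saline. Anesthesia was scored as loss of righting reflex (LRR), and LRR duration was recorded at each dose.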

[5] = system: tadpoles; conditions: cited from earlier work
[6] = system: mice; conditions: tail vein injection, previously found ref 15, cited from earlier work

CO[C@@H]1C[C@]2(C)[C@H](CC[C@@H]3[C@@H]2CC[C@@]2(C)C(=O)CC[C@@H]32)C[C@H]1O (single isomer, unassigned) [ent-2, (2α,3β,5β,8α,9β,10α,13α,14β)-3-Hydroxy-2-methoxyandrostan-17-one]
EC50 [1]: > 10 µM | fold decrease in [35S]TBPS displacement potency relative to ent-1 [2]: about 21 fold

C[C@@]12CC[C@H]3[C@@H](CC[C@@H]4C[C@@H](O)CC[C@]43C)[C@@H]1CC(=O)C2 (single isomer, unassigned) [ent-7, (3β,5β,8α,9β,10α,13α,14β)-3-Hydroxyandrostan-16-one]
OT long, mean duration of the longest-lived intracluster open time component [3]: 12.4 ± 3.4 ms | closed time, first listed component, duration ([3]; sample patch of Figure 3): 0.27 ms | closed time, first listed component, fraction ([3]; sample patch of Figure 3): 71% | closed time, second listed component, duration ([3]; sample patch of Figure 3): 2.1 ms | closed time, second listed component, fraction ([3]; sample patch of Figure 3): 24% | closed time, third listed component, duration ([3]; sample patch of Figure 3): 25.0 ms | closed time, third listed component, fraction ([3]; sample patch of Figure 3): 5% | open time, first listed component, duration ([3]; sample patch of Figure 3): 0.64 ms | open time, first listed component, fraction ([3]; sample patch of Figure 3): 39% | open time, second listed component, duration ([3]; sample patch of Figure 3): 10.9 ms | open time, second listed component, fraction ([3]; sample patch of Figure 3): 61% | fold lower tadpole LRR EC50 relative to ent-1 ([1]; comparison of EC50 values): ~ three | fold lower tadpole LSR EC50 relative to ent-1 ([1]; comparison of EC50 values): ~ three | fold increase in [35S]TBPS displacement potency relative to ent-1 [2]: about four | duration of LRR in mice ([4]; 8 mg/kg): about 3 min | duration of LRR in mice ([4]; 16 mg/kg): about 7 min

CO[C@@H]1C[C@]2(C)[C@H](CC[C@H]3[C@@H]4CC(=O)C[C@]4(C)CC[C@@H]32)C[C@H]1O (single isomer, unassigned) [ent-8, (2α,3β,5β,8α,9β,10α,13α,14β)-3-Hydroxy-2-methoxyandrostan-16-one]
fold higher tadpole LRR EC50 relative to ent-7 ([1]; comparison of EC50 values): ~ five | fold higher tadpole LSR EC50 relative to ent-7 ([1]; comparison of EC50 values): ~ five | fold decrease in [35S]TBPS displacement potency relative to ent-7 [2]: about 37 fold

CO[C@H]1[C@H]2CC[C@H]3[C@@H]4CC(=O)C[C@]4(C)CC[C@@H]3[C@]2(C)CC[C@@H]1O (single isomer, unassigned) [ent-9, (3β,4α,5β,8α,9β,10α,13α,14β)-3-Hydroxy-4-methoxyandrostan-16-one]
OT long, mean duration of the longest-lived intracluster open time component [3]: 17.7 ± 6.6 ms | closed time, first listed component, duration ([3]; sample patch of Figure 3): 0.24 ms | closed time, first listed component, fraction ([3]; sample patch of Figure 3): 67% | closed time, second listed component, fraction ([3]; sample patch of Figure 3): 28% | closed time, third listed component, duration ([3]; sample patch of Figure 3): 14.3 ms | closed time, third listed component, fraction ([3]; sample patch of Figure 3): 6% | open time, first listed component, duration ([3]; sample patch of Figure 3): 0.80 ms | open time, first listed component, fraction ([3]; sample patch of Figure 3): 52% | open time, second listed component, duration ([3]; sample patch of Figure 3): 30.3 ms | open time, second listed component, fraction ([3]; sample patch of Figure 3): 48% | duration of LRR in mice ([4]; 2 mg/kg (threshold dose)): about 1 min | duration of LRR in mice ([4]; 4 mg/kg): about 5 min | duration of LRR in mice ([4]; 8 mg/kg): about 9 min | threshold dose for LRR in mice [4]: 2 mg/kg

O=C1C[C@@H]2CC[C@H]3[C@@H](CC[C@@H]4C[C@@H](O)CC[C@H]43)[C@@H]2C1 (single isomer, unassigned) [ent-12, (3β,5β,8α,9β,10α,13α,14β)-3-Hydroxygonan-16-one]
OT long, mean duration of the longest-lived intracluster open time component [3]: 11.5 ± 3.3 ms | closed time, first listed component, duration ([3]; sample patch of Figure 3): 0.25 ms | closed time, first listed component, fraction ([3]; sample patch of Figure 3): 54% | closed time, second listed component, duration ([3]; sample patch of Figure 3): 2.0 ms | closed time, second listed component, fraction ([3]; sample patch of Figure 3): 24% | closed time, third listed component, duration ([3]; sample patch of Figure 3): 27.8 ms | closed time, third listed component, fraction ([3]; sample patch of Figure 3): 22% | open time, first listed component, duration ([3]; sample patch of Figure 3): 0.29 ms | open time, first listed component, fraction ([3]; sample patch of Figure 3): 29% | open time, second listed component, duration ([3]; sample patch of Figure 3): 2.1 ms | open time, second listed component, fraction ([3]; sample patch of Figure 3): 23% | open time, third listed component, duration ([3]; sample patch of Figure 3): 13.2 ms | open time, third listed component, fraction ([3]; sample patch of Figure 3): 48% | tadpole LRR EC50 [1]: neither LRR nor LSR and None | Tadpole LSR EC50 [1]: neither LRR nor LSR and None

C[C@]12CC[C@@H](O)C[C@@H]1CC[C@@H]1[C@@H]2CC[C@]2(C)C(=O)CC[C@@H]12 [compound 1, Androsterone]
EC50 ([5]; read-out: tadpole LRR EC50, loss of righting reflex, literature values ref 9): 3.38 ± 0.9 µM

CO[C@H]1C[C@@]2(C)[C@@H](CC[C@@H]3[C@@H]2CC[C@]2(C)C(=O)CC[C@@H]32)C[C@@H]1O [compound 2, (2β,3α,5α)-3-Hydroxy-2-methoxyandrostan-17-one]
EC50 [1]: > 10 µM | fold decrease in [35S]TBPS displacement potency relative to steroid 1 [2]: about five

CO[C@H]1[C@H](O)CC[C@]2(C)[C@H]3CC[C@]4(C)C(=O)CC[C@H]4[C@@H]3CC[C@@H]12 [compound 3, (3α,4β,5α)-3-Hydroxy-4-methoxyandrostan-17-one]
tadpole LRR EC50 [1]: None | Tadpole LSR EC50 [1]: None

C[C@]12CC[C@@H](O)C[C@@H]1CC[C@@H]1[C@@H]2C(=O)C[C@]2(C)/C(=C\C#N)CC[C@@H]12 [compound 4, [3α,5α,17(20)Z]-3-Hydroxy-11-oxopregn-17(20)-ene-21-nitrile]
EC50 ([5]; read-out: Tadpole LSR EC50, loss of swimming reflex, literature values ref 15): 5.48 ± 0.2 µM | EC50 ([5]; read-out: tadpole LRR EC50, loss of righting reflex, literature values ref 15): 1.44 ± 0.2 µM

CC(=O)[C@H]1CC[C@H]2[C@@H]3CC[C@H]4C[C@H](O)CC[C@]4(C)[C@H]3CC[C@]12C [compound 5, allopregnanolone]
EC50 ([5]; read-out: Tadpole LSR EC50, loss of swimming reflex, literature values ref 46): 5.5 ± 0.5 µM | EC50 ([5]; read-out: tadpole LRR EC50, loss of righting reflex, literature values ref 46): 0.42 ± 0.04 µM

CC(=O)[C@H]1CC[C@H]2[C@@H]3CC[C@H]4C[C@H](O)CC[C@]4(C)[C@H]3C(=O)C[C@]12C [compound 6, alphaxalone]
duration of LRR in mice ([6]; 8 mg/kg): less than 1 min | threshold dose for LRR in mice [6]: 8 mg/kg | EC50 ([5]; read-out: Tadpole LSR EC50, loss of swimming reflex, literature values ref 48): 5.48 ± 0.11 µM | EC50 ([5]; read-out: tadpole LRR EC50, loss of righting reflex, literature values ref 48): 1.12 ± 0.14 µM | duration of LRR in mice ([4]; 16 mg/kg): about 4 min
